Consider one molecule from ChEMBL document CHEMBL4406804, “Discovery of a Potent Steroidal Glucocorticoid Receptor Antagonist with Enhanced Selectivity against the Progesterone and Androgen Receptors (OP-3633)” (J Med Chem, 2019).

Data set [1] addresses T1, Glucocorticoid receptor (Homo sapiens, UniProt P04150).
T1 sequence (P04150 whole entry): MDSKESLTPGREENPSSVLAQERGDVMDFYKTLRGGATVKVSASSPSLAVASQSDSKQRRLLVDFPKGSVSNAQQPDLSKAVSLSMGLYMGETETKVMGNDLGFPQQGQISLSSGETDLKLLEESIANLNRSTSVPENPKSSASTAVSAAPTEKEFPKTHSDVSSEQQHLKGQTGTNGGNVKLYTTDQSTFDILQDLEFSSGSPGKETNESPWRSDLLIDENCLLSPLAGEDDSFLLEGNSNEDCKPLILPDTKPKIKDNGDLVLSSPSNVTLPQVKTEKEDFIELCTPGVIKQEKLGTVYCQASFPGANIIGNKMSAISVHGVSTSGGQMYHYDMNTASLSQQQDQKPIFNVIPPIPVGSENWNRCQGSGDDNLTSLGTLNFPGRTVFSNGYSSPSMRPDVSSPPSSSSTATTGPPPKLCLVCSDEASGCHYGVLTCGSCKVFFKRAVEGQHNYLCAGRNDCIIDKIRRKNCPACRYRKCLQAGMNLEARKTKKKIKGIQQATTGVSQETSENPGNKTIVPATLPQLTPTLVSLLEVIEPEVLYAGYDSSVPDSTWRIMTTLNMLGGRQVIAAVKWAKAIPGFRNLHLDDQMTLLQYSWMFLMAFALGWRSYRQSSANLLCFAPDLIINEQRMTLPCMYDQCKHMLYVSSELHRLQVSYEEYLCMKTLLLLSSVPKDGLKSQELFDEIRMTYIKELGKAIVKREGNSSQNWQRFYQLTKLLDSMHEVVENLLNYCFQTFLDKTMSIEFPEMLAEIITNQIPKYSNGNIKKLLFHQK
The data set can be described thus: Antagonist activity at human glucocorticoid receptor expressed in CHO-K1 cells harboring firefly luciferase gene after 20 hrs by One-Glo luciferase reporter gene assay. The class given is cell-based.

A further data set concerns the target T2, Androgen receptor (Homo sapiens, UniProt P10275).
T2 sequence (P10275 whole entry): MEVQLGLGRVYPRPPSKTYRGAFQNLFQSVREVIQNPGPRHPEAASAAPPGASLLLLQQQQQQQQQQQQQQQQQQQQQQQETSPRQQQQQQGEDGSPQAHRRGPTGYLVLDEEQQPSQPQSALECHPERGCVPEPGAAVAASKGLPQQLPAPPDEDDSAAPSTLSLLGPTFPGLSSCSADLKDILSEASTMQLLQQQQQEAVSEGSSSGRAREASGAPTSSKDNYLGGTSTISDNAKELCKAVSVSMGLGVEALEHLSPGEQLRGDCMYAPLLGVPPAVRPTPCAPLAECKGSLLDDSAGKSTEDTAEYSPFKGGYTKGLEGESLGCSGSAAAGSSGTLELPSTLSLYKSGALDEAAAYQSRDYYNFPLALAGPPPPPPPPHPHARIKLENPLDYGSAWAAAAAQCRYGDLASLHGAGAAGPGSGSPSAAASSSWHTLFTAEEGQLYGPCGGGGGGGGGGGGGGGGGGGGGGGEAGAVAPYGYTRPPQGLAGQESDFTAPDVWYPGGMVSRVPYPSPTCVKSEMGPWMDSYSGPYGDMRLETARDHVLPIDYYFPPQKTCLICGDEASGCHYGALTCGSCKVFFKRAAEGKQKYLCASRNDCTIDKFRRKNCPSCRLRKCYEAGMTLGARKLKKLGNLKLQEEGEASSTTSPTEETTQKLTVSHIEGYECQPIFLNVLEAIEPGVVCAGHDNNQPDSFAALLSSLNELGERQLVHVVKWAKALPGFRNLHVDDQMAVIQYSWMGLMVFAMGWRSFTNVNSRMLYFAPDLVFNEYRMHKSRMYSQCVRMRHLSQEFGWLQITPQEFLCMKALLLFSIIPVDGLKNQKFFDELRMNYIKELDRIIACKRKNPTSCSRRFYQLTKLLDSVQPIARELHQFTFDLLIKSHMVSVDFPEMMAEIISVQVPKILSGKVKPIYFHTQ
The data set can be described thus: Agonist activity at human androgen receptor in human LNCAP cells harboring firefly luciferase gene after 20 hrs by One-Glo luciferase reporter gene assay relative to mifepristone. The class given is cell-based. A digest of the protocol: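 Cell-based luciferase reporter assays for GR, AR and PR, run in agonist and antagonist modes. Potency and Emax are averages of at least two determinations, reported with SD.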
(In a reporter assay the amount or activity of a reporter protein is the signal.)

The next data set concerns the target T3, Cytochrome P450 2C8 (Homo sapiens, UniProt P10632).
T3 sequence (P10632 whole entry): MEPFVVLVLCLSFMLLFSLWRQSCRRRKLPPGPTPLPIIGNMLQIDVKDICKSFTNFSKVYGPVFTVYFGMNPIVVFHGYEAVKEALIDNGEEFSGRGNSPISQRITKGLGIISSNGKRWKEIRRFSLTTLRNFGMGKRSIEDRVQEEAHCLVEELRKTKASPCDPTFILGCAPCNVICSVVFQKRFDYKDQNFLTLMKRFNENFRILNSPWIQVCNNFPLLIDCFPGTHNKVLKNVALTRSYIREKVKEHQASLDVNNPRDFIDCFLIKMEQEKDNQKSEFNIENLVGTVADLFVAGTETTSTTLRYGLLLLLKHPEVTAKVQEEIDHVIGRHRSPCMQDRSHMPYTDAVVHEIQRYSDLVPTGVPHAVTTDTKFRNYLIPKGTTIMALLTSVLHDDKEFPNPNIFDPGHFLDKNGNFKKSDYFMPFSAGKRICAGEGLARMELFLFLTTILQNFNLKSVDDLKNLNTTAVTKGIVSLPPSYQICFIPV
The data set can be described thus: Inhibition of CYP2C8 (unknown origin) using paclitaxel as substrate. The class given is ADME.

Data set [2] deals with T1, Glucocorticoid receptor. The data set can be described thus: Displacement of fluormone tracer from full length human recombinant glucocorticoid receptor expressed in baculovirus expression system incubated for 2 hrs by competitive fluorescence polarization binding assay. For orientation: In fluorescence polarisation assays a small probe gives low polarisation when free and higher when bound to something large.

Data set [3] can be described thus: Cmax in rat at 5 mg/kg, po. The data set is classed as ADME, organism-based. The arrangement: dose 5 mg/kg, route oral. As to conditions: in vivo. A digest of the protocol:
(§1)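 Rat PK study. The iv dose of 0.5 mg/kg was given in 10% DMSO, 70% PEG 400 and 20% water. The oral dose of 5 mg/kg was given in 5% DMSO / 95% of 0.2% Tween 80 in 0.25% CMC, adjusted to pH 4 for one compound. Read-outs were CL, Vss, iv t1/2, F, Cmax and AUC.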

Data set [4] is described as follows: AUC in rat at 5 mg/kg, po. The class given is ADME, organism-based. As to conditions: in vivo. A digest of the protocol:
as §1

Data set [5] can be described thus: Oral bioavailability in dog at 5 mg/kg. The data set is classed as ADME, organism-based, Canis lupus familiaris. As to conditions: in vivo.
The nature of data set [6]: Cmax in dog at 5 mg/kg, po. The data set is classed as ADME, organism-based, Canis lupus familiaris. The arrangement: dose 5 mg/kg, route oral. As to conditions: in vivo.
A short description of data set [7]: AUC in dog at 5 mg/kg, po. The data set is classed as ADME, organism-based, Canis lupus familiaris. As to conditions: in vivo.
Data set [8] can be described thus: Half-life in mini-pig at 0.5 mg/kg, iv. The class given is ADME, organism-based, Sus scrofa domesticus. As to conditions: in vivo.
Data set [9] is described as follows: Oral bioavailability in mini-pig at 5 mg/kg. The class given is ADME, organism-based, Sus scrofa domesticus. The following applies: in vivo.
Data set [10] is described as follows: Cmax in mini-pig at 5 mg/kg, po. As to conditions: in vivo. The arrangement: dose 5 mg/kg, route oral. The data set is classed as ADME, organism-based, Sus scrofa domesticus.
Data set [11] can be described thus: AUC in mini-pig at 5 mg/kg, po. The class given is ADME, organism-based, Sus scrofa domesticus. The following applies: in vivo.
The nature of data set [12]: Toxicity in female rat assessed as effect on clinical observation at 250 mg/kg/day, po administered once daily via gavage for 14 days. The class given is organism-based. The following applies: in vivo, 336 h.
Data set [13] can be described thus: Toxicity in female rat assessed as effect on ovarian weight at 250 mg/kg/day, po administered once daily via gavage for 14 days. The following applies: in vivo, 336 h. The class given is organism-based.
Data set [14] in a line: Toxicity in female rat assessed as effect on uterine weight at 250 mg/kg/day, po administered once daily via gavage for 14 days. The class given is organism-based. As to conditions: in vivo, 336 h.

Structures are written as SMILES.

Broadly, the IC50 is the concentration that inhibits the measured activity by half. As a reminder, the Emax is the greatest response seen or fitted, relative to the assay's reference. One may read the Cmax as the peak of the concentration-time curve. The AUC is the area under the concentration-time curve, a measure of exposure. As usually defined, the bioavailability is the share of a dose that reaches the circulation, judged against a reference dose that is usually intravenous. A higher bioavailability goes with much systemic uptake. What is called half-life is the time in which the quantity being followed falls by half. A lower half-life goes with fast loss.

On to `CC#C[C@]1(O)CC[C@H]2[C@@H]3CCC4=CC(=O)CC[C@]4(C)[C@H]3[C@@H](c3ccc(N(C)C)cc3)C[C@@]21C`, for which the IC50 on Glucocorticoid receptor [1] was found to be 29 nM; against Cytochrome P450 2C8 it was 8000 nM; at Glucocorticoid receptor [2], 8.5 nM. Besides, the Emax at 20 h on Androgen receptor amounted to 13.3%. In addition, the Cmax amounted to 518 ng/mL in [3], 1260 ng/mL in data set [6] and 249 ng/mL in [10]. The results for the exposure (AUC) in data set [4], in data set [7] and in data set [11] were 1020 ng·h/mL, 5930 ng·h/mL and 2450 ng·h/mL, respectively. For the same molecule, the values for the bioavailability in [5] and in data set [9] were 67.6% and 35.9%, respectively. In data set [8], the half-life is 2.71 h. The Activity entry in [12], in data set [13] and in data set [14] was “Non-Toxic” throughout.
